From ChEMBL document CHEMBL1133083, “Synthesis and immunosuppressive activity of 2-substituted 2-aminopropane-1,3-diols and 2-aminoethanols” (2000)

Key:
[1] = species on record: Rattus norvegicus; test: T cell-decreasing effect in spleen cells of WKAH rat which were injected into foot-pad of LEW rat.; format: functional; conditions: read-out: ID50 (the source's name)
Procedure, shortened: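 T-cell decrease was measured in the popliteal node gain model: WKAH spleen cells (5 × 10⁶) injected into the LEW rat footpad, with oral dosing for 4 days from the day of injection. Blood T-cells were counted by two-colour flow cytometry with FITC anti-rat CD3 (1F4) and PE anti-rat CD45RA (OX-33). Value is ID₅₀ (mg/kg).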

[2] = species on record: Rattus norvegicus; test: Immunosuppressive activity against LEW rats injected with spleen cells of WKAH rat in Popliteal Lymph Node Gain Assay.; format: functional; conditions: read-out: ID50 (the source's name)
Procedure, shortened: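 Popliteal lymph node gain: WKAH rat (RT1^k) spleen cells, 5 × 10⁶, injected into footpad of LEW rats (RT1^l) to enlarge the draining popliteal node. Compound given orally for 4 days starting on the day of cell injection, then popliteal node weighed. Value is ID₅₀ (mg/kg).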

[3] = species on record: Rattus norvegicus; test: Lymphocyte-decreasing effect against F344 rats.; format: functional; conditions: for ED50: read-out: ID50 (the source's name)
Procedure, shortened: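 F344 rats aged 5 weeks were dosed intraperitoneally in 20% hydroxypropyl-β-cyclodextrin. Peripheral blood was taken 24 h later and total lymphocytes counted by lymphocyte gating. ID₅₀/ID₈₀ is the lowest dose lowering the lymphocyte count by 50% or 80% of the vehicle-treated control.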

[4] = tested on: Rattus norvegicus; test: Immunosuppressive activity against skin allograft in F344 recipient (rat) from LEW donor (rat) at a concentration of 10 mg/kg; format: functional
Procedure, shortened: (§1)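 MHC-compatible skin allograft: LEW (RT1^l) donor skin to F344 (RT1^lv1) recipients, all rats 4-6 weeks old. Full-thickness 2.0 × 2.0 cm grafts were placed on the recipient's lateral thorax under sterile bactericidal gauze. Read-out was mean survival time in days ± SE, with four animals per group. Deaths were scored as toxic.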

[5] = tested on: Rattus norvegicus; test: Immunosuppressive activity against skin allograft in F344 recipient (rat) from LEW donor (rat) at a concentration of 3 mg/kg; format: functional; procedure, shortened: as §1
[6] = tested on: Rattus norvegicus; test: Immunosuppressive activity against skin allograft in F344 recipient (rat) from LEW donor (rat) at a concentration of 0.1 mg/kg; format: functional; procedure, shortened: as §1
[7] = tested on: Rattus norvegicus; test: Immunosuppressive activity against skin allograft in F344 recipient (rat) from LEW donor (rat) at a concentration of 0.3 mg/kg; format: functional; procedure, shortened: as §1
[8] = tested on: Rattus norvegicus; test: Immunosuppressive activity against skin allograft in F344 recipient (rat) from LEW donor (rat) at a concentration of 1 mg/kg; format: functional; procedure, shortened: as §1
[9] = tested on: Rattus norvegicus; test: Immunosuppressive activity against skin allograft in F344 recipient (rat) from LEW donor (rat) at a concentration of 3 mg/kg; Toxic; format: functional, organism-based; set-up: dose 3 mg/kg
[10] = tested on: Rattus norvegicus; test: Immunosuppressive activity against skin allograft in F344 recipient (rat) from LEW donor (rat) at a concentration of 30 mg/kg; format: functional; procedure, shortened: as §1
[11] = tested on: Rattus norvegicus; test: Immunosuppressive activity against skin allograft in F344 recipient (rat) from LEW donor (rat) at a concentration of 10 mg/kg; Toxic; format: functional, organism-based; set-up: dose 10 mg/kg

SMILES | ED50 [1] [mg/kg] | ED50 [2] [mg/kg] | ID80 [3] [mg/kg] | ED50 [3] [mg/kg] | MST [8] [days] | further results
CCCCCCCCc1ccc(CCC(N)(CCO)CCO)cc1 | > 10 | > 10 | – | – | – | –
CCCCCCc1ccc(CCCCC(N)(CO)CO)cc1 | – | – | >3 | > 3 | – | MST [4]: 18.8 days; MST [5]: 13.8 days
CCCCCCC/C(=N\O)c1ccc(CCC(N)(CO)CO)cc1 | – | – | 1 | 0.03 | – | –
CCCCCCCOc1ccc(CCC(N)(CO)C(C)C)cc1.Cl (stereo unspecified) | 4.5 | – | – | – | – | –
CCCCCCCOc1ccc(CC[C@@](N)(CO)CCO)cc1.Cl | 0.018 | 0.017 | – | – | – | –
Cl.NC(CO)(CO)CCCCCCCCCCc1ccccc1 | – | – | 1 | 0.3 | 27 | MST [6]: 11.5 days; MST [7]: 21.5 days; MST [9]: Toxic
CCc1ccc(CCCCCCCCC(N)(CO)CO)cc1.Cl | – | – | >3 | > 3 | – | MST [4]: 8.6 days; MST [5]: 8.5 days
CCCCCCCC(O)c1ccc(CCC(N)(CO)CO)cc1 (stereo unspecified) | – | – | 0.3 | 0.1 | – | –
CCCCCCCCc1ccc(CCC(N)CO)cc1.Cl (stereo unspecified) | > 10 | > 10 | – | – | – | –
CCCCCCCCc1ccc(CCC(N)(CO)CO)s1.Cl | – | – | >3 | 1 | 17.3 | MST [7]: 13 days; MST [5]: 21 days
CCCCCCCOc1ccc(CCC(N)(CC)CO)cc1.Cl (stereo unspecified) | 0.044 | – | – | – | – | –
CCCCCCCCCCCCCCc1ccc(CCC(N)(CO)CO)cc1.Cl | – | – | >3 | 1 | – | –
CCCCCCCc1ccc(CCCC(N)(CO)CO)cc1.Cl | – | – | >3 | > 3 | – | MST [4]: 10.5 days; MST [5]: 9 days
CCCCCCCCc1ccc(CCC(N)(CO)C(=O)O)cc1 (stereo unspecified) | > 10 | > 10 | – | – | – | –
CCCCCCCOc1ccc(CCC(N)(CO)CCC)cc1 (stereo unspecified) | 7.3 | – | – | – | – | –
CCCCCCCCCCCc1ccc(CCC(N)(CO)CO)cc1.Cl | – | – | 0.1 | 0.1 | 39.3 | MST [7]: 23.3 days; MST [9]: Toxic
C/C=C/C[C@@H](C)[C@@H](O)[C@H]1C(=O)N[C@@H](CC)C(=O)N(C)CC(=O)N(C)[C@@H](CC(C)C)C(=O)N[C@@H](C(C)C)C(=O)N(C)[C@@H](CC(C)C)C(=O)N[C@@H](C)C(=O)N[C@H](C)C(=O)N(C)[C@@H](CC(C)C)C(=O)N(C)[C@@H](CC(C)C)C(=O)N(C)[C@@H](C(C)C)C(=O)N1C [CYCLOSPORINE] | > 30 | – | >30 | > 30 | 8 | MST [5]: 10.8 days; MST [10]: 19.8 days
CCCCCCCCCCCCCCC(N)(CO)CO.Cl | – | – | 0.3 | 0.3 | 37.3 | MST [6]: 13.8 days; MST [7]: 26.5 days; MST [11]: Toxic; MST [5]: 45.5 days
CCCCCCCCc1ccc(CCC(C)(N)CCO)cc1.Cl (stereo unspecified) | > 10 | > 10 | – | – | – | –
C=CCC(N)(CO)CCc1ccc(OCCCCCCC)cc1 (stereo unspecified) | 3.1 | 1.9 | – | – | – | –
CCCCCCCSc1ccc(CCC(N)(CO)CO)cc1 | – | – | 0.03 | 0.03 | 44.5 | MST [6]: 22.3 days; MST [7]: 36 days; MST [9]: Toxic
CCCCCCCCc1cccc(CCC(N)(CO)CO)c1.Cl | – | – | >3 | > 3 | – | –

SMILES | ED50 [1] [mg/kg] | ED50 [2] [mg/kg] | ID80 [3] [mg/kg] | ED50 [3] [mg/kg] | MST [8] [days] | further results
CCCCCCCN(C)c1ccc(CCC(N)(CO)CO)cc1.Cl | – | – | 1 | 1 | 21.3 | MST [11]: Toxic; MST [5]: 29 days
CCCCCCCCCc1ccc(CCC(N)(CO)CO)cc1.Cl | – | – | 0.1 | 0.03 | 32 | MST [7]: 23 days; MST [9]: Toxic
CCCCCCCCc1ccc(CCC(N)(CO)CCCO)cc1.Cl (stereo unspecified) | 0.021 | 0.085 | – | – | – | –
CCCCCCCOc1ccc(CC[C@@](N)(CO)CCC)cc1 | 4.4 | – | – | – | – | –
CCCCCCCOc1ccc(CCC(N)(CO)CCO)cc1 (stereo unspecified) | 0.055 | 0.038 | – | – | – | –
CCCCCCCOc1ccc(CC[C@](N)(CO)CCO)cc1.Cl | 4.2 | 4.2 | – | – | – | –
CCCCCCCOc1ccc(CCC(N)(CO)CO)cc1.Cl | 0.014 | – | 0.1 | 0.03 | 33.8 | MST [6]: 15 days; MST [7]: 23.5 days; MST [11]: Toxic; MST [5]: 39.5 days
CCCCCCCCc1ccccc1CCC(N)(CO)CO.Cl | – | – | >3 | > 3 | – | –
CCCCCCCOc1ccc(CC[C@](N)(CO)CCC)cc1 | > 10 | > 10 | – | – | – | –
CCCCCCCCCCCCCc1ccc(CCC(N)(CO)CO)cc1.Cl | – | – | 1 | 0.03 | – | –
CCCCCCCc1ccc(CCC(N)(CO)CO)cc1.Cl | – | – | 0.3 | 0.1 | – | –
CCCCCCCCc1ccc(CCC(N)(CO)CO)cc1.Cl [FINGOLIMOD HYDROCHLORIDE] | 0.024 | 0.0097 | 0.1 | 0.03 | 39.5 | MST [6]: 25.3 days; MST [7]: 31.3 days; MST [11]: Toxic; MST [5]: 52 days
CCCCc1ccc(CCCCCCC(N)(CO)CO)cc1.Cl | – | – | 1 | 0.3 | – | MST [4]: 13.5 days; MST [5]: 9.8 days
CCCCCCCCc1ccc(CCC(N)(CO)CCO)cc1 (stereo unspecified) | 0.12 | 0.009 | – | – | – | –
CCCCCCCCCCc1ccc(CCC(N)(CO)CO)cc1.Cl | – | – | 0.1 | 0.1 | 48 | MST [6]: 20 days; MST [7]: 37.8 days; MST [9]: Toxic
CCCCCCCCCc1ccc(CC(N)(CO)CO)cc1.Cl | – | – | >3 | > 3 | – | MST [4]: 11.8 days; MST [5]: 9.8 days
CCCCCCCOc1ccc(CC[C@@](C)(N)CO)cc1.Cl | 0.0092 | – | – | – | – | –
CCCCCCCCCCCCc1ccc(CCC(N)(CO)CO)cc1.Cl | – | – | 1 | 0.1 | 40.5 | MST [6]: 12 days; MST [7]: 22.8 days; MST [11]: Toxic; MST [5]: 53 days
CCCCCCCOc1ccc(CCC(N)(CO)CCCC)cc1 (stereo unspecified) | > 10 | > 10 | – | – | – | –
CCCCCCCC(=O)c1ccc(CCC(N)(CO)CO)cc1 | – | – | 0.3 | 0.03 | 32.5 | MST [6]: 19.8 days; MST [7]: 25.5 days; MST [9]: Toxic
CCCCCCCCCCc1ccc(C(N)(CO)CO)cc1.Cl | – | – | >3 | 0.3 | – | –
